The source made the active and inactive calls. The calls are words filed in the database; no cut-off is given here.
Columns and labels:
NCI-H1299 [1] = experiment: Inhibition of oxidative phosphorylation in human NCI-H1299 cells assessed as decrease in spare capacity at 10 to 20 uM pretreated for 12 hrs in presence of glucose/2-DG and oligomycin by […]; format: functional, cell-based; conditions: dose microM 10-20, time 12.0 hrs
In short: (§1)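 H1299 cells, 10,000 per well, exposed to 10 or 20 µM or PBS for 12 h, then Seahorse XF96. Glycolysis stress: glucose 10 mM, oligomycin 1 µM, 2-DG 50 mM (ECAR). Mito stress: oligomycin 1 µM, FCCP 1 µM, rotenone/antimycin A 0.5 µM (OCR). Normalised to cell number; triplicates, mean ± s.d.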

NCI-H1299 [2] = experiment: Induction of ROS production in human H1299 cells using carboxy-H2DCFDA at 10 to 20 uM incubated for 24 hrs by FACS analysis; format: functional, cell-based; conditions: dose microM 10-20
In short: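 H1299 cells, 2×10^5 per well, loaded 24 h after seeding with 12.5 µM carboxy-H2DCFDA for 60 min after PBS wash; harvested and analysed by flow cytometry, excitation 490/emission 530 nm.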

[3] = AUC (0 to 24 hrs) in ICR mouse at 100 mg/kg, ip measured upto 24 hrs by LC-MS analysis; format: ADME, organism-based; set-up: route intraperitoneal, dose 100 mg/kg, time <=24; conditions: in vivo
In short: (§2)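 Male ICR mice, single intraperitoneal 100 mg/kg in 7% DMSO/7% Cremophor EL/86% PBS; heparinised blood at 0.25, 0.5, 1, 2, 4, 6, 10, 24 h; plasma extracted with methanol, quantified by HPLC against a standard curve (water/methanol with 0.1% TFA gradient); n = 3 animals per time point.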

NCI-H1299 [4] = experiment: Inhibition of anaerobic glycolysis in human NCI-H1299 cells assessed as decrease in glycolysis rate pretreated for 12 hrs in presence of glucose/2-DG and oligomycin by […]; format: functional, cell-based; in short: as §1
NCI-H1299 [5] = experiment: Inhibition of anaerobic glycolysis in human NCI-H1299 cells assessed as decrease in glycolytic reserve pretreated for 12 hrs in presence of glucose/2-DG and oligomycin by […]; format: functional, cell-based; in short: as §1
[6] = Apparent oral clearance in ICR mouse at 100 mg/kg, ip measured upto 24 hrs by LC-MS analysis; format: ADME, organism-based; conditions: in vivo; in short: as §2
[7] = Toxicity in nude mouse xenografted with human NCI-H1299 cells assessed as kidney and liver histology at 100 mg/kg, ip qd upto 8 days by haematoxylin and eosin staining-based light microscopic analysis; conditions: in vivo, 192 h
NCI-H1299 [8] = experiment: Reduction in lactate production in human H1299 cells at 10 to 20 uM incubated for 24 hrs colorimetry based lactate assay; format: functional, cell-based; conditions: dose microM 10-20
In short: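 Cells grown overnight at 37 °C; at 50% confluence switched to phenol red-free, serum-free RPMI for 1 h at 37 °C; medium lactate measured colorimetrically with a kit, normalised to microscope cell counts.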

[9] = Apparent oral volume of distribution in ICR mouse at 100 mg/kg, ip measured upto 24 hrs by LC-MS analysis; format: ADME, organism-based; conditions: in vivo; in short: as §2
PC-9 = experiment: Antiproliferative activity against human PC-9 cells assessed as reduction in cell viability measured after 72 hrs by MTT assay; format: functional, cell-based; conditions: PC-9, 72 h
In short: (§3)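 Cells grown in RPMI-1640 (H1299, PC9) or F-12K (A549) with 10% FBS and penicillin/streptomycin; 2000 H1299 or A549 or 1000 PC9 cells per well, attached 24 h, exposed to inhibitor 72 h; MTT 0.5 mg/mL for 4 h, absorbance at 570 nm; mean ± s.d., n=3.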

NCI-H1299 [10] = experiment: Inhibition of anaerobic glycolysis in human NCI-H1299 cells assessed as decrease in glycolytic capacity pretreated for 12 hrs in presence of glucose/2-DG and oligomycin by […] assay; format: functional, cell-based; in short: as §1
[11] = Half life in ICR mouse at 100 mg/kg, ip measured upto 24 hrs by LC-MS analysis; format: ADME, organism-based; conditions: in vivo; in short: as §2
[12] = target: 5'-AMP-activated protein kinase catalytic subunit alpha-2 (Homo sapiens) (UniProt P54646); experiment: Activation of AMPK in human H1299 cells assessed as increase in AMPK phosphorylation at 10 to 20 uM by Western blot analysis; format: cell-based; conditions: NCI-H1299, filed as activator, dose microM 10-20
NCI-H1299 [13] = experiment: Inhibition of oxidative phosphorylation in human NCI-H1299 cells assessed as decrease in maximal respiration at 10 to 20 uM pretreated for 12 hrs in presence of glucose/2-DG and oligomycin by […]; format: functional, cell-based; conditions: dose microM 10-20, time 12.0 hrs; in short: as §1
NCI-H1299 [14] = experiment: Inhibition of oxidative phosphorylation in human NCI-H1299 cells assessed as decrease in oxygen consumption rate at 10 to 20 uM pretreated for 80 mins in presence of glucose/2-DG and oligomycin by seahorse XF24 extracellular flux analyzer assay; format: functional, cell-based; conditions: dose microM 10-20, time 80.0 min
NCI-H1299 [15] = experiment: Inhibition of oxidative phosphorylation in human NCI-H1299 cells assessed as decrease in basal respiration at 10 to 20 uM pretreated for 12 hrs in presence of glucose/2-DG and oligomycin by […] assay; format: functional, cell-based; conditions: dose microM 10-20, time 12.0 hrs; in short: as §1
NCI-H1299 [16] = experiment: Inhibition of anaerobic glycolysis in human NCI-H1299 cells assessed as decrease in extracellular acidification rate at 10 to 20 uM pretreated for 12 hrs in presence of glucose/2-DG and oligomycin by seahorse XF96 extracellular flux analyzer assay; conditions: dose microM 10-20, time 12 h
A549 = experiment: Antiproliferative activity against human A549 cells assessed as reduction in cell viability measured after 72 hrs by MTT assay; format: functional, cell-based; conditions: A549, 72 h; in short: as §3
[17] = Toxicity in nude mouse xenografted with human NCI-H1299 cells assessed as body weight loss at 100 mg/kg, ip qd upto 8 days; conditions: in vivo, 192 h
[18] = Tmax in ICR mouse at 100 mg/kg, ip measured upto 24 hrs by LC-MS analysis; format: ADME, organism-based; conditions: in vivo; in short: as §2
[19] = […] xenografted with human NCI-H1299 cells assessed as kidney histology at 100 mg/kg, ip qd upto 8 days by haematoxylin and eosin staining-based light microscopic analysis; format: organism-based; conditions: in vivo, 192 h, time <=8 day
In short: (§4)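 Nude mice (male, 4–6 weeks) given 5×10^6 H1299 cells in PBS subcutaneously at both flanks; at ~200 mm³ randomised to vehicle or 100 mg/kg i.p. once daily; volume (L×W×W)×π/6, body weight tracked; terminal tumour weights, Ki67 IHC on tumours, H&E of kidney and liver; mean ± s.e.m., unpaired t-test.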

NCI-H1299 [20] = experiment: Inhibition of glucose metabolism in human H1299 cells assessed as reduction in ATP level at 10 to 20 uM; format: functional, cell-based; conditions: dose microM 10-20
NCI-H1299 [21] = experiment: Antitumor activity against human NCI-H1299 cells xenografted in nude mouse assessed as tumor volume at 100 mg/kg,qd ip measured upto 8 days relative to control; conditions: time day <=8
[22] = target: Phosphoglycerate mutase 1 (Homo sapiens, UniProt P18669); experiment: Inhibition of human recombinant PGAM1 by measuring decrease in OD by enzyme based assay
In short: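 C-terminal His6-tagged PGAM1, Ni-NTA purified, 4.6 nM, preincubated with inhibitor in DMSO; coupled enolase/pyruvate kinase M2/LDH system in 100 mM Tris-HCl, 100 mM KCl, 5 mM MgCl2, 1 mM ADP, 0.2 mM NADH, 4 mM 3PG; NADH loss read at 340 nm. Counter-screen without PGAM1 using 4 mM 2PG. Mean ± s.d., n=3.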

NCI-H1299 [23] = experiment: Antitumor activity against human NCI-H1299 cells xenografted in ICR mouse assessed as tumor weight at 100 mg/kg,qd ip upto 8 days relative to control; format: functional, organism-based; conditions: nude, time day <=8, in the assay text read “nude mouse” for “ICR mouse”; in short: as §4
[24] = AUC (0 to infinity) in ICR mouse at 100 mg/kg, ip measured upto 24 hrs by LC-MS analysis; format: ADME, organism-based; set-up: route intraperitoneal, dose 100 mg/kg, time <=24; conditions: in vivo; in short: as §2
[25] = Cmax in ICR mouse at 100 mg/kg, ip measured upto 24 hrs by LC-MS analysis; format: ADME, organism-based; set-up: route intraperitoneal, dose 100 mg/kg, time <=24; conditions: in vivo; in short: as §2
NCI-H1299 [26] = experiment: Antiproliferative activity against human H1299 cells assessed as reduction in cell viability measured after 72 hrs by MTT assay; format: functional, cell-based; conditions: NCI-H1299, 72 h; in short: as §3

Sequence of 5'-AMP-activated protein kinase catalytic subunit alpha-2 (Homo sapiens) (P54646 whole entry, looked up): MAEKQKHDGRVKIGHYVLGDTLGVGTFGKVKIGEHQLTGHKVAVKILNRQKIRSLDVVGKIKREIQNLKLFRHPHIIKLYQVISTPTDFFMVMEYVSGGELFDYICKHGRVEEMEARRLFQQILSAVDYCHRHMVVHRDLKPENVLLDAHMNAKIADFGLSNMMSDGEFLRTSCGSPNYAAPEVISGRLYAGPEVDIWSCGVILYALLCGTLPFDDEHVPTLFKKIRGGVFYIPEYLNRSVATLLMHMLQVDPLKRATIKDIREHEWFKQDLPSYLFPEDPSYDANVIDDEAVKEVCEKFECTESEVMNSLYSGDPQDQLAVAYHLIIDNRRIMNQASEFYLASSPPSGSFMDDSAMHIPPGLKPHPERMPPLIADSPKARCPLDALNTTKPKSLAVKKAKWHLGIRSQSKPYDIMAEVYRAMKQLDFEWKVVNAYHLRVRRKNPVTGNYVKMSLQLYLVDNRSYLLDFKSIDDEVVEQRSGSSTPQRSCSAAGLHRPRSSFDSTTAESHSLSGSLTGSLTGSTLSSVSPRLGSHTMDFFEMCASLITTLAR
Sequence of Phosphoglycerate mutase 1 (P18669 whole entry): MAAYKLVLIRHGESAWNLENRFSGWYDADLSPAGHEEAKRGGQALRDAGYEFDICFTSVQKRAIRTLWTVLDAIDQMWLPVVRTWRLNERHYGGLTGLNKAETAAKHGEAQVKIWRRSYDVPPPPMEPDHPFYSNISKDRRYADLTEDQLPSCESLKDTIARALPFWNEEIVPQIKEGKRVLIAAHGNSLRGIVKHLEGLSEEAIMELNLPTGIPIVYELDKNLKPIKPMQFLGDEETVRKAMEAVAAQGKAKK

For O=C1c2ccccc2C(=O)c2c1cc(NS(=O)(=O)c1ccc(-c3ccccc3)cc1)c(O)c2O, the inhibition (NCI-H1299 [1]) was “Active”, the Activity (NCI-H1299 [2]) was “Active” and the AUC(0-t) [3] was 239 µg·h/mL. For the same compound, the inhibition (NCI-H1299 [4]) was “Dose-dependent effect”, the inhibition (NCI-H1299 [5]) was “Dose-dependent effect” and the CL/F [6] was 0.193 mL/min. The Activity [7] was “Non-Toxic”, the Activity (NCI-H1299 [8]) was “Active” and the Vd/F [9] was 71.64 mL. The IC50 (PC-9) was 4.8 µM, the inhibition (NCI-H1299 [10]) was “Dose-dependent effect” and the half-life [11] was 4.28 h. For the same compound, the Activity [12] was “Active”, the inhibition (NCI-H1299 [13]) was “Active” and the inhibition (NCI-H1299 [14]) was “Active”. The inhibition (NCI-H1299 [15]) was “Active”, the inhibition (NCI-H1299 [16]) was “Dose-dependent effect” and the IC50 (A549) was 10.3 µM. For the same compound, the Activity [17] was “Non-Toxic”, the Tmax [18] was 0.25 h and the Activity [19] was “Non-Toxic”. The inhibition (NCI-H1299 [20]) was “Active”, the Activity (NCI-H1299 [21]) was “Active” and the IC50 [22] was 0.25 µM. For the same compound, the Activity (NCI-H1299 [23]) was “Active”, the AUC(0-inf) [24] was 245 µg·h/mL and the Cmax [25] was 131 µg/mL. For the same compound, the IC50 (NCI-H1299 [26]) was 6.4 µM.
